Active and inactive are the calls of the source. The rule behind the calls is not given here.
Key:
[1] = tested on: Streptococcus pneumoniae; assay: Antibacterial activity against penicillin-resistant Streptococcus pneumoniae DSM 11865; format: functional
[2] = tested on: Enterococcus faecium; assay: Antibacterial activity against vancomycin-resistant Enterococcus faecium DSM 17050; format: functional
[3] = tested on: Staphylococcus aureus; assay: Antibacterial activity against methicillin-resistant Staphylococcus aureus ATCC 33592; format: functional
[4] = tested on: Staphylococcus aureus; assay: Antibacterial activity against methicillin-resistant Staphylococcus aureus ATCC 33592 at >1 ug/mL after 48 hrs; format: functional, organism-based
[5] = tested on: Staphylococcus aureus; assay: Bacteriostatic activity against methicillin-resistant Staphylococcus aureus ATCC 33592 by time kill study in presence of fetal calf serum; format: functional, organism-based
[6] = tested on: Escherichia coli; assay: Antibacterial activity against Escherichia coli ATCC 35218 expressing LacR at >1 ug/mL after 48 hrs; format: functional, organism-based
[7] = tested on: Pseudomonas aeruginosa; assay: Bacteriostatic activity against Pseudomonas aeruginosa ATCC 27853 by time kill study; format: functional, organism-based
[8] = tested on: Enterococcus faecium; assay: Antibacterial activity against vancomycin-resistant Enterococcus faecium DSM 17050 at >1 ug/mL after 48 hrs; format: functional, organism-based
[9] = tested on: Escherichia coli; assay: Bacteriostatic activity against Escherichia coli ATCC 35218 expressing LacR by time kill study in presence of fetal calf serum; format: functional, organism-based
[10] = tested on: Enterococcus faecium; assay: Bacteriostatic activity against vancomycin-resistant Enterococcus faecium DSM 17050 by time kill study in presence of fetal calf serum; format: functional, organism-based
[11] = tested on: Escherichia coli; assay: Bacteriostatic activity against Escherichia coli ATCC 35218 expressing LacR by time kill study; format: functional, organism-based
[12] = tested on: Streptococcus pneumoniae; assay: Bacteriostatic activity against penicillin-resistant Streptococcus pneumoniae DSM 11865 by time kill study in presence of fetal calf serum; format: functional, organism-based
[13] = tested on: Streptococcus pneumoniae; assay: Antibacterial activity against penicillin-resistant Streptococcus pneumoniae DSM 11865 at >1 ug/mL after 48 hrs; format: functional, organism-based
[14] = tested on: Pseudomonas aeruginosa; assay: Bacteriostatic activity against Pseudomonas aeruginosa ATCC 27853 by time kill study in presence of fetal calf serum; format: functional, organism-based
[15] = tested on: Pseudomonas aeruginosa; assay: Antibacterial activity against Pseudomonas aeruginosa ATCC 27853 at >1 ug/mL after 48 hrs; format: functional, organism-based
[16] = tested on: Enterococcus faecium; assay: Bacteriostatic activity against vancomycin-resistant Enterococcus faecium DSM 17050 by time kill study; format: functional, organism-based
[17] = tested on: Staphylococcus aureus; assay: Antibacterial activity against methicillin-resistant Staphylococcus aureus ATCC 33592 infected in mouse assessed as log reduction in bacteremia at 20 mg/kg/day, iv relative to control; format: functional
[18] = tested on: Staphylococcus aureus; assay: Antibacterial activity against methicillin-resistant Staphylococcus aureus ATCC 33592 infected in mouse assessed as host survival at 20 mg/kg/day, iv relative to control; format: functional
[19] = tested on: Staphylococcus aureus; assay: Antibacterial activity against methicillin-resistant Staphylococcus aureus ATCC 33592 infected in mouse assessed as log reduction in bacteremia at 40 mg/kg/day, sc relative to control; format: functional; settings: route subcutaneous
Summary of the method: (§1)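 Mice with MRSA ATCC33592 septicemia were dosed sc at 20, 40 or 80 mg/kg/d in 5% ethanol/5% Solutol/Tris-NaCl buffer pH 9. Survival was scored in six animals per group, and log reduction of blood bacteremia in five animals per group. Results are given as mean ± sem against the vehicle-treated group (P < 0.05 or P < 0.001).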

[20] = tested on: Staphylococcus aureus; assay: Antibacterial activity against methicillin-resistant Staphylococcus aureus ATCC 33592 infected in mouse assessed as host survival at 40 mg/kg/day, sc relative to control; format: functional; settings: ATCC 33592, sc, route subcutaneous; summary of the method: as §1
[21] = tested on: Escherichia coli; assay: Antibacterial activity against Escherichia coli ATCC 35218 expressing LacR; format: functional
[22] = tested on: Pseudomonas aeruginosa; assay: Antibacterial activity against Pseudomonas aeruginosa ATCC 27853; format: functional
[23] = Streptococcus pneumoniae, DSM 11865
[24] = Enterococcus faecium, DSM 17050
[25] = Staphylococcus aureus, ATCC 33592

Structure (SMILES)	Activity [4]	Activity [5]	Activity [6]	Activity [7]	Activity [8]	Activity [9]	Activity [10]	Activity [11]	Activity [12]	Activity [13]	Activity [14]	Activity [15]	IC80 [1, 23]	IC80 [2, 24]	IC80 [3, 25]	other results
CCCCCCc1c(O)c(Cl)cc2c1O[C@]1(C2=O)C(Cl)=C(Cl)C(=O)N1C (stereo in doubt; form 2) [listing 1 of 2 here]	–	–	–	–	–	–	–	–	–	–	–	–	–	–	–	IC80 [1]: 0.4 µM; IC80 [2]: 8.2 µM; IC80 [3]: 3.7 µM
CCCCCCc1c(O)c(Cl)cc2c1O[C@]1(C2=O)C(Cl)=C(Cl)C(=O)N1C (stereo in doubt; form 1)	Active	inactive	Active	Dose-dependent effect	Active	inactive	inactive	Dose-dependent effect	inactive	Active	inactive	Active	–	–	–	–
CCCCCCc1c(O)c(Cl)cc2c1O[C@]1(C2=O)C(Cl)=C(Cl)C(=O)N1C (stereo in doubt; form 2) [listing 2 of 2 here]	Active	inactive	Active	Dose-dependent effect	Active	inactive	inactive	Dose-dependent effect	inactive	Active	inactive	Active	–	–	–	Activity [16]: Dose-dependent effect
CN[C@H](CC(C)C)C(=O)N[C@H]1C(=O)N[C@@H](CC(N)=O)C(=O)N[C@H]2C(=O)N[C@H]3C(=O)N[C@H](C(=O)N[C@H](C(=O)O)c4cc(O)cc(O)c4-c4cc3ccc4O)[C@H](O)c3ccc(c(Cl)c3)Oc3cc2cc(c3O[C@@H]2O[C@H](CO)[C@@H](O)[C@H](O)[C@H]2O[C@H]2C[C@](C)(N)[C@H](O)[C@H](C)O2)Oc2ccc(cc2Cl)[C@H]1O [VANCOMYCIN]	–	–	–	–	–	–	–	–	–	–	–	–	0.2 µM	> 30 µM	0.4 µM	FC [17]: 4.2; survival at 20 mg/kg/day [18]: 100%; FC [19]: 4; survival at 40 mg/kg/day [20]: 100%
CCCCCCc1c(O)c(Cl)cc2c1OC1(C2=O)C(Cl)=C(Cl)C(=O)N1C (racemic)	Active	inactive	Active	–	Active	inactive	inactive	–	inactive	Active	inactive	Active	1.3 µM	5.2 µM	3.1 µM	IC80 [21]: > 30 µM; IC80 [22]: > 30 µM

Reference: ChEMBL document CHEMBL2086221, “Armeniaspiroles, a new class of antibacterials: Antibacterial activities and total synthesis of 5-chloro-Armeniaspirole A” (Bioorg Med Chem Lett, 2012)
